According to ChEMBL document CHEMBL1921792, “Synthesis and anticonvulsant activity of trans- and cis-2-(2,6-dimethylphenoxy)-N-(2- or 4-hydroxycyclohexyl)acetamides and their amine analogs” (Bioorg Med Chem, 2011):
The source made the active and inactive calls. The rule behind the calls is not given here.

Assays:
N1E-115 = test: Blockade of voltage-gated sodium channel in mouse N1E-115 cells assessed as stimulation at 100 umol at -90 mV holding potential by whole-cell patch clamp electrophysiological assay relative to control; format: cell-based
Outline: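 Whole-cell patch clamp with borosilicate glass electrodes on single cultured N1E-115 neuroblastoma cells. Compound at 100 µmol, holding potential -90 mV. Voltage-dependent sodium current expressed as % of control stimulation (no compound). Results from 5–8 cells averaged with SEM; significance by Student's t-test.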

Rattus norvegicus [1] = test: Neurotoxicity in rat assessed as neurological deficit at 30 mg/kg, po after 2 hrs […]; format: toxicity, organism-based; design: dose 30 mg/kg, route oral; conditions: in vivo
Outline: (§1)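 Rats given the compound, suspended in 0.5% methylcellulose, by the stated route and dose. Neurological deficit was recorded at the listed times as ataxia and loss of placing response and muscle tone. Reported as number of rats showing toxicity/number tested.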

Rattus norvegicus [2] = test: Anticonvulsant activity in rat assessed as protection against maximal electric shock-induced seizures at 30 mg/kg, po after 0.5 hrs; format: functional, organism-based; design: dose 30 mg/kg
Outline: (§2)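 MES test in rats dosed orally at 30 mg/kg as a suspension in 0.5% methylcellulose, read at 0.25–4 h. Four rats per time point; result is protected/tested.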

Mus musculus [3] = test: Neurotoxicity in mouse assessed as inability to maintain equilibrium on rotarod at 30 mg/kg, ip after 4 hrs by rotarod test; format: toxicity, organism-based; design: dose 30 mg/kg, route intraperitoneal; conditions: in vivo
Outline: (§3)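 Drug given ip to mice as a suspension in 0.5% methylcellulose. At the stated time after dosing, each mouse was placed on a 1 inch knurled rod turning at 6 rpm. Neurotoxicity = inability to stay balanced at least 1 min in each of three trials. Scored as animals toxic/animals tested in small groups.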

Mus musculus [4] = test: Anticonvulsant activity against subcutaneous pentylenetetrazole-induced seizures in mouse at 100 mg/kg, ip after 0.5 hrs; format: functional, organism-based; design: dose 100 mg/kg
Outline: (§4)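 Phase I screen in mice. Compound given ip as a suspension in 0.5% methylcellulose, read at 30 min and 4 h. Pentylenetetrazole 85 mg/kg in 0.9% NaCl was injected sc into the posterior midline and animals watched ≥30 min. Protection meant no clonic spasm lasting ≥5 s. Groups of 1–8 animals; result is protected/tested.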

Mus musculus [5] = test: Anticonvulsant activity in mouse assessed as protection against maximal electric shock-induced seizures at 30 mg/kg, ip after 4 hrs; format: functional, organism-based; design: dose 30 mg/kg
Outline: (§5)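 Phase I maximal electroshock screen in mice. Compound given ip as a suspension in 0.5% methylcellulose at 30, 100 or 300 mg/kg, tested at 30 min and 4 h. Small groups (1–8); result is number protected/number tested.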

Rattus norvegicus [6] = test: Neurotoxicity in rat assessed as neurological deficit at 30 mg/kg, po after 1 hr […]; format: toxicity, organism-based; design: dose 30 mg/kg, route oral; conditions: in vivo; outline: as §1
Rattus norvegicus [7] = test: Neurotoxicity in rat assessed as neurological deficit at 30 mg/kg, po after 4 hrs by rotarod test; format: toxicity, organism-based; design: dose 30 mg/kg, route oral; conditions: in vivo; outline: as §1
Rattus norvegicus [8] = test: Neurotoxicity in rat assessed as neurological deficit at 30 mg/kg, po after 0.5 hrs […]; format: toxicity, organism-based; design: dose 30 mg/kg, route oral; conditions: in vivo; outline: as §1
Mus musculus [9] = test: Neurotoxicity in mouse assessed as inability to maintain equilibrium on rotarod at 30 mg/kg, ip after 0.5 hrs by rotarod test; format: toxicity, organism-based; design: dose 30 mg/kg, route intraperitoneal; conditions: in vivo; outline: as §3
Mus musculus [10] = test: Anticonvulsant activity against subcutaneous pentylenetetrazole-induced seizures in mouse at 30 mg/kg, ip after 0.5 hrs; format: functional, organism-based; design: dose 30 mg/kg; outline: as §4
Mus musculus [11] = test: Anticonvulsant activity against subcutaneous pentylenetetrazole-induced seizures in mouse at 30 mg/kg, ip after 4 hrs; format: functional, organism-based; design: dose 30 mg/kg; outline: as §4
Mus musculus [12] = test: Anticonvulsant activity in mouse assessed as protection against maximal electric shock-induced seizures at 30 mg/kg, ip after 0.5 hrs; format: functional, organism-based; design: dose 30 mg/kg; outline: as §5
Mus musculus [13] = test: Neurotoxicity in mouse assessed as inability to maintain equilibrium on rotarod at 300 mg/kg, ip after 0.5 hrs by rotarod test; format: toxicity, organism-based; design: dose 300 mg/kg, route intraperitoneal; conditions: in vivo; outline: as §3
Mus musculus [14] = test: Anticonvulsant activity in mouse assessed as protection against maximal electric shock-induced seizures at 300 mg/kg, ip after 4 hrs; format: functional, organism-based; design: dose 300 mg/kg; outline: as §5
Mus musculus [15] = test: Neurotoxicity in mouse assessed as inability to maintain equilibrium on rotarod at 100 mg/kg, ip after 4 hrs by rotarod test; format: toxicity, organism-based; design: dose 100 mg/kg, route intraperitoneal; conditions: in vivo; outline: as §3
Mus musculus [16] = test: Anticonvulsant activity against subcutaneous pentylenetetrazole-induced seizures in mouse at 100 mg/kg, ip after 4 hrs; format: functional, organism-based; design: dose 100 mg/kg; outline: as §4
Mus musculus [17] = test: Anticonvulsant activity against subcutaneous pentylenetetrazole-induced seizures in mouse at 300 mg/kg, ip after 4 hrs; format: functional, organism-based; design: dose 300 mg/kg; outline: as §4
Mus musculus [18] = test: Anticonvulsant activity in mouse assessed as protection against maximal electric shock-induced seizures at 300 mg/kg, ip after 0.5 hrs; format: functional, organism-based; design: dose 300 mg/kg; outline: as §5
Rattus norvegicus [19] = test: Neurotoxicity in rat assessed as neurological deficit at 30 mg/kg, po after 0.25 hrs […]; format: toxicity, organism-based; design: dose 30 mg/kg, route oral; conditions: in vivo; outline: as §1
Rattus norvegicus [20] = test: Anticonvulsant activity in rat assessed as protection against maximal electric shock-induced seizures at 30 mg/kg, po after 0.25 hrs; format: functional, organism-based; design: dose 30 mg/kg; outline: as §2
Mus musculus [21] = test: Neurotoxicity in mouse assessed as inability to maintain equilibrium on rotarod at 300 mg/kg, ip after 4 hrs by rotarod test; format: toxicity, organism-based; design: dose 300 mg/kg, route intraperitoneal; conditions: in vivo; outline: as §3
Mus musculus [22] = test: Anticonvulsant activity against subcutaneous pentylenetetrazole-induced seizures in mouse at 300 mg/kg, ip after 0.5 hrs; format: functional, organism-based; design: dose 300 mg/kg; outline: as §4
Mus musculus [23] = test: Anticonvulsant activity in mouse assessed as protection against maximal electric shock-induced seizures at 100 mg/kg, ip after 4 hrs; format: functional, organism-based; design: dose 100 mg/kg; outline: as §5
Mus musculus [24] = test: Anticonvulsant activity in mouse assessed as protection against maximal electric shock-induced seizures at 100 mg/kg, ip after 0.5 hrs; format: functional, organism-based; design: dose 100 mg/kg; outline: as §5

Structure (SMILES): Nc1nnc(-c2cccc(Cl)c2Cl)c(N)n1
- Activity (N1E-115): 67%

Structure (SMILES): Cc1cccc(C)c1OCC(=O)NC1CCC(O)CC1.Cl (racemic)
- Activity (Rattus norvegicus [1]): Non-toxic
- Activity (Rattus norvegicus [2]): Active
- Activity (Mus musculus [3]): Non-toxic
- Activity (Mus musculus [4]): inactive
- Activity (Mus musculus [5]): inactive
- Activity (Rattus norvegicus [6]): Non-toxic
- Activity (Rattus norvegicus [7]): Non-toxic
- Activity (Rattus norvegicus [8]): Non-toxic
- Activity (Mus musculus [9]): Non-toxic
- Activity (Mus musculus [10]): inactive
- Activity (Mus musculus [11]): inactive
- Activity (Mus musculus [12]): inactive
- Activity (Mus musculus [13]): Toxic
- Activity (Mus musculus [14]): inactive
- Activity (Mus musculus [15]): Non-toxic
- Activity (Mus musculus [16]): inactive
- Activity (Mus musculus [17]): inactive
- Activity (Mus musculus [18]): Active
- Activity (Rattus norvegicus [19]): Non-toxic
- Activity (Rattus norvegicus [20]): Active
- Activity (Mus musculus [21]): Non-toxic
- Activity (Mus musculus [22]): Active
- Activity (Mus musculus [23]): inactive
- Activity (Mus musculus [24]): Active
